Laboratory results as given in ChEMBL document CHEMBL3217512, “Indole/triazole conjugates are selective inhibitors and inducers of bacterial biofilms” (Medchemcomm, 2013).

Columns and labels:
Staphylococcus aureus [1] = test: Antimicrobial activity against Staphylococcus aureus 29213 assessed as effect on planktonic growth at PC75 after 2 to 24 hrs by colony count method; format: organism-based; conditions: in vivo
Staphylococcus aureus [2] = test: Antimicrobial activity against Staphylococcus aureus 29213 assessed as effect on planktonic growth at PC50 after 2 to 24 hrs by colony count method; format: organism-based; conditions: in vivo
Staphylococcus aureus [3] = test: Antimicrobial activity against Staphylococcus aureus 29213 assessed as effect on planktonic growth at PC25 after 2 to 24 hrs by colony count method; format: organism-based; conditions: in vivo
Staphylococcus aureus [4] = test: Antimicrobial activity against Staphylococcus aureus 29213 assessed as effect on planktonic growth at PC75 after 2 to 24 hrs; format: organism-based; conditions: in vivo
Staphylococcus aureus [5] = test: Antimicrobial activity against Staphylococcus aureus 29213 assessed as effect on planktonic growth at PC50 after 2 to 24 hrs; format: organism-based; conditions: in vivo
Staphylococcus aureus [6] = test: Antimicrobial activity against Staphylococcus aureus 29213 assessed as effect on planktonic growth at PC25 after 2 to 24 hrs; format: organism-based; conditions: in vivo
Acinetobacter baumannii [7] = test: Antimicrobial activity against Acinetobacter baumannii 19606 assessed as effect on planktonic growth at PC75 after 2 to 24 hrs by colony count method; design: species or system ATCC 19606
Acinetobacter baumannii [8] = test: Antimicrobial activity against Acinetobacter baumannii 19606 assessed as effect on planktonic growth at PC50 after 2 to 24 hrs by colony count method; design: species or system ATCC 19606
Acinetobacter baumannii [9] = test: Antimicrobial activity against Acinetobacter baumannii 19606 assessed as effect on planktonic growth at PC25 after 2 to 24 hrs by colony count method; design: species or system ATCC 19606
Acinetobacter baumannii [10] = test: Antimicrobial activity against Acinetobacter baumannii 19606 assessed as effect on planktonic growth at PC75 after 2 to 24 hrs; design: species or system ATCC 19606
Acinetobacter baumannii [11] = test: Antimicrobial activity against Acinetobacter baumannii 19606 assessed as effect on planktonic growth at PC50 after 2 to 24 hrs; design: species or system ATCC 19606
Acinetobacter baumannii [12] = test: Antimicrobial activity against Acinetobacter baumannii 19606 assessed as effect on planktonic growth at PC25 after 2 to 24 hrs; design: species or system ATCC 19606
Escherichia coli [13] = test: Antimicrobial activity against Escherichia coli K-12 ER2718 assessed as effect on planktonic growth at PC75 after 2 to 24 hrs by colony count method; format: organism-based; conditions: in vivo
Escherichia coli [14] = test: Antimicrobial activity against Escherichia coli K-12 ER2718 assessed as effect on planktonic growth at PC50 after 2 to 24 hrs by colony count method; format: organism-based; conditions: in vivo
Escherichia coli [15] = test: Antimicrobial activity against Escherichia coli K-12 ER2718 assessed as effect on planktonic growth at PC25 after 2 to 24 hrs by colony count method; format: organism-based
Escherichia coli [16] = test: Antimicrobial activity against Escherichia coli K-12 ER2718 assessed as effect on planktonic growth at PC75 after 2 to 24 hrs; format: organism-based; conditions: in vivo
Escherichia coli [17] = test: Antimicrobial activity against Escherichia coli K-12 ER2718 assessed as effect on planktonic growth at PC50 after 2 to 24 hrs; format: organism-based
Escherichia coli [18] = test: Antimicrobial activity against Escherichia coli K-12 ER2718 assessed as effect on planktonic growth at PC25 after 2 to 24 hrs; format: organism-based
Staphylococcus aureus [19] = test: Antimicrobial activity against methicillin-resistant Staphylococcus aureus BAA 44 assessed as effect on planktonic growth at IC50 after 2 to 24 hrs by colony count method; format: organism-based; conditions: in vivo
Staphylococcus aureus [20] = test: Antimicrobial activity against Staphylococcus aureus 29213 assessed as effect on planktonic growth at IC50 after 2 to 24 hrs by colony count method; format: organism-based; conditions: in vivo
Acinetobacter baumannii [21] = test: Antimicrobial activity against Acinetobacter baumannii 19606 assessed as effect on planktonic growth at IC50 after 2 to 24 hrs by colony count method; design: species or system ATCC 19606
Escherichia coli [22] = test: Antimicrobial activity against Escherichia coli K-12 ER2718 assessed as effect on planktonic growth at IC50 after 2 to 24 hrs by colony count method; format: organism-based
Staphylococcus aureus [23] = test: Antimicrobial activity against methicillin-resistant Staphylococcus aureus BAA 44 assessed as effect on planktonic growth at IC50 after 2 to 24 hrs; format: organism-based; conditions: in vivo
Staphylococcus aureus [24] = test: Antimicrobial activity against Staphylococcus aureus 29213 assessed as effect on planktonic growth at IC50 after 2 to 24 hrs; format: organism-based; conditions: in vivo
Acinetobacter baumannii [25] = test: Antimicrobial activity against Acinetobacter baumannii 19606 assessed as effect on planktonic growth at IC50 after 2 to 24 hrs; design: species or system ATCC 19606
Escherichia coli [26] = test: Antimicrobial activity against Escherichia coli K-12 ER2718 assessed as effect on planktonic growth at IC50 after 2 to 24 hrs; format: organism-based
Staphylococcus aureus [27] = test: Induction of biofilm formation in Staphylococcus aureus 29213 at 50 uM after 24 hrs by crystal violet staining-based assay relative to control; format: functional
In short: (§1)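 Static biofilm assay with compounds at 50 μM and crystal violet read-out, relative to an untreated control. Compounds increasing biofilm by less than 50% were called inducers, and by more than 50% strong inducers.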

Acinetobacter baumannii [28] = test: Induction of biofilm formation in Acinetobacter baumannii 19606 at 50 uM after 24 hrs by crystal violet staining-based assay relative to control; format: functional, ATCC 19606 = CIP 70.34 = JCM 6841; in short: as §1
Escherichia coli [29] = test: Induction of biofilm formation in Escherichia coli K-12 ER2718 at 50 uM after 24 hrs by crystal violet staining-based assay relative to control; format: functional; in short: as §1
Staphylococcus aureus [30] = test: Inhibition of biofilm formation in methicillin-resistant Staphylococcus aureus BAA 44 at 150 uM after 24 hrs by crystal violet staining-based assay relative to control; format: functional; conditions: BAA 44, 24 h
In short: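 Static biofilm development in MRSA, read out by crystal violet staining against an untreated control. Initial screen at 150 μM. Inhibitors then went to dose-response, with IC50 taken as the concentration giving 50% inhibition of biofilm growth. Induction was judged at 50 μM: under 50% induction counted as "inducer", over 50% as "strong inducer".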

Staphylococcus aureus [31] = test: Antimicrobial activity against Staphylococcus aureus 29213 assessed as effect on planktonic growth at 50 uM after 2 to 24 hrs; format: organism-based
In short: (§2)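 Growth curve analysis of planktonic bacteria with each biofilm inducer at 50 μM, used to assess toxicity.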

Acinetobacter baumannii [32] = test: Antimicrobial activity against Acinetobacter baumannii 19606 assessed as effect on planktonic growth at 50 uM after 2 to 24 hrs; design: species or system ATCC 19606; in short: as §2
Escherichia coli [33] = test: Antimicrobial activity against Escherichia coli K-12 ER2718 assessed as effect on planktonic growth at 50 uM after 2 to 24 hrs; format: organism-based; in short: as §2
Escherichia coli [34] = test: Induction of biofilm formation in Escherichia coli K-12 ER2718 assessed as concentration required for 50% promotion of biofilm formation after 24 hrs by crystal violet staining-based assay; format: functional
In short: (§3)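 For strong inducers of E. coli biofilm, dose-response curves were run in the static crystal violet assay. PC25, PC50 and PC75 are the concentrations promoting biofilm formation by 25%, 50% and 75%.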

Escherichia coli [35] = test: Induction of biofilm formation in Escherichia coli K-12 ER2718 assessed as concentration required for 25% promotion of biofilm formation after 24 hrs by crystal violet staining-based assay; format: functional; in short: as §3
Staphylococcus aureus [36] = test: Inhibition of biofilm formation in Staphylococcus aureus 29213 after 24 hrs by crystal violet staining-based assay; format: functional, organism-based; conditions: Staphylococcus aureus, 29213, 24 h
In short: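 Compounds active in the 150 μM screen were taken into dose-response studies under static conditions with a crystal violet read-out. IC50 is the concentration that inhibits 50% of biofilm growth relative to an untreated control.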

Escherichia coli [37] = test: Induction of biofilm formation in Escherichia coli K-12 ER2718 assessed as concentration required for 75% promotion of biofilm formation after 24 hrs by crystal violet staining-based assay; format: functional; in short: as §3

SMILES	Activity (Acinetobacter baumannii [7])	Activity (Acinetobacter baumannii [8])	Activity (Acinetobacter baumannii [9])	Activity (Acinetobacter baumannii [10])	Activity (Acinetobacter baumannii [11])	Activity (Acinetobacter baumannii [12])	Activity (Escherichia coli [13])	Activity (Escherichia coli [14])	Activity (Escherichia coli [15])	Activity (Escherichia coli [16])	Activity (Escherichia coli [17])	Activity (Escherichia coli [18])	Activity (Staphylococcus aureus [19])	Activity (Staphylococcus aureus [20])	Activity (Acinetobacter baumannii [21])	Activity (Escherichia coli [22])	Activity (Staphylococcus aureus [23])	Activity (Staphylococcus aureus [24])	Activity (Acinetobacter baumannii [25])	Activity (Escherichia coli [26])	other results
O=C(NCCn1cc(Cc2c(Br)[nH]c3ccccc23)nn1)c1ccccc1F	Non-toxic	Non-toxic	Non-toxic	Non-toxic	Non-toxic	Non-toxic	Non-toxic	Non-toxic	Non-toxic	Non-toxic	Non-toxic	Non-toxic	Non-toxic	Non-toxic	Non-toxic	Non-toxic	Non-toxic	Non-toxic	Non-toxic	Non-toxic	Activity (Staphylococcus aureus [1]): Non-toxic; Activity (Staphylococcus aureus [2]): Non-toxic; Activity (Staphylococcus aureus [3]): Non-toxic; Activity (Staphylococcus aureus [4]): Non-toxic; Activity (Staphylococcus aureus [5]): Non-toxic; Activity (Staphylococcus aureus [6]): Non-toxic; Activity (Staphylococcus aureus [27]): <50%; Activity (Acinetobacter baumannii [28]): <50%; Activity (Escherichia coli [29]): <50%; inhibition at 150 µM (Staphylococcus aureus [30]): 20%; Activity (Staphylococcus aureus [31]): Non-toxic; Activity (Acinetobacter baumannii [32]): Non-toxic; Activity (Escherichia coli [33]): Non-toxic
CCCCCCCc1ccc(C(=O)NCCn2cc(Cc3csc4ccccc34)nn2)cc1	Non-toxic	Non-toxic	Non-toxic	Non-toxic	Non-toxic	Non-toxic	Non-toxic	Non-toxic	Non-toxic	Non-toxic	Non-toxic	Non-toxic	Non-toxic	Non-toxic	Non-toxic	Non-toxic	Non-toxic	Non-toxic	Non-toxic	Non-toxic	Activity (Escherichia coli [34]): 56.3 µM; Activity (Escherichia coli [35]): 22.2 µM; Activity (Acinetobacter baumannii [28]): <50%; Activity (Escherichia coli [29]): >50%; inhibition at 150 µM (Staphylococcus aureus [30]): < 5%; IC50 (Staphylococcus aureus [36]): 83 µM; Activity (Acinetobacter baumannii [32]): Non-toxic; Activity (Escherichia coli [37]): 93.8 µM; Activity (Escherichia coli [33]): Non-toxic
O=C(Cn1cc(Cc2csc3ccccc23)nn1)Nc1ccccc1	Non-toxic	Non-toxic	Non-toxic	Non-toxic	Non-toxic	Non-toxic	Non-toxic	Non-toxic	Non-toxic	Non-toxic	Non-toxic	Non-toxic	Non-toxic	Non-toxic	Non-toxic	Non-toxic	Non-toxic	Non-toxic	Non-toxic	Non-toxic	Activity (Acinetobacter baumannii [28]): <50%; Activity (Escherichia coli [29]): <50%; inhibition at 150 µM (Staphylococcus aureus [30]): 20%; IC50 (Staphylococcus aureus [36]): 215 µM; Activity (Acinetobacter baumannii [32]): Non-toxic; Activity (Escherichia coli [33]): Non-toxic
